The list is not random: actives were taken first. Their share in the collection is about 3.7%.
NPY Y1 blocker: antagonists of human neuropeptide Y receptor Y1. 200,000 compounds, 1% hits. AID 1040. P25929. inhibition, % at 3.6 µM. HEK293-CNG Y1 cells, membrane potential fluorescence; NPY at EC95, then isoproterenol;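 active = inhibition above the campaign mean inhibition of all tested compounds plus 3 SD, cut at about 20% in these data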;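 also: 0% = DMSO wells given NPY plus isoproterenol and 100% = isoproterenol alone without NPY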
Target sequence (P25929 whole entry, looked up): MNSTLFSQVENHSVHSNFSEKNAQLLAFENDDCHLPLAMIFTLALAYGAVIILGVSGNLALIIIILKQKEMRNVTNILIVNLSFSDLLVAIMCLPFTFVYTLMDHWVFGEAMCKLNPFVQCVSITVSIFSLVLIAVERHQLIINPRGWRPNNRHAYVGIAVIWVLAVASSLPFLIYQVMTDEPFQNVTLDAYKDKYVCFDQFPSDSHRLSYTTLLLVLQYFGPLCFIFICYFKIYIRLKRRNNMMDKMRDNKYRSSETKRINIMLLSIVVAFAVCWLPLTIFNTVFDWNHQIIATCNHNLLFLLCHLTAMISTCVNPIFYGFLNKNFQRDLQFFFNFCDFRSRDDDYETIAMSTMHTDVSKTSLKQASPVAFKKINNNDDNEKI
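Material: HEK293 cells with Y1 receptor plus CNG channel; times: compound incubation 1 h at room temperature, readout 45 min post-stimulation; signal: fluorescence, membrane potential probe; read-out basis: fluorescence ratio normalized to % inhibition between controls; benchmarks: full-block control isoproterenol-only wells, zero-block control NPY plus isoproterenol wells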
Furin inh: human furin inhibition; P09958; purified furin, fluorogenic substrate cleavage; inhibition, % at 20 µM or 30 µM; 220,000 compounds, 0.061% hits; AID 463115; in the data active = inhibition above about 25%
NPY Y2 blocker: antagonists of human neuropeptide Y receptor Y2; P49146; 140,000 compounds, 0.99% hits; AID 793; NPY-Y2 expressing cells, antagonist mode; inhibition, % at 2.7 µM; in the data active = inhibition above about 17%;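 also: 0% = vehicle with agonist challenge and 100% = reference antagonist with challenge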
NPY1 pot ag: potentiates or activates human NPY-Y1 receptor | activation, % at 3.6 µM | NPY-Y1 expressing cells, potentiator/agonist activation | 220,000 compounds, 0.37% hits | AID 1304; in the data active = activation above about 33%, passing the limit was not always enough;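 also: cells stimulated with NPY at EC10 then isoproterenol at EC100; 0% = low agonist plus stimulus and 100% = saturating agonist plus stimulus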
NPY2 pot ag: human NPY-Y2 potentiation or agonism, primary screen; cells expressing NPY-Y2, potentiator/agonist read-out; AID 1359; 220,000 compounds, 0.45% hits; activation, % at 3.6 µM; P49146; in the data active = activation above about 27%;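 also: cells stimulated with NPY near EC25 plus isoproterenol at EC100; 0% = vehicle plus submaximal agonist and 100% = vehicle plus saturating agonist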
KCC2 mod: modulates chloride dependent transport by human KCC2 | KCC2 cells, thallium flux FluoZin-2 fluorescence | B-score of Tl+ flux slope (higher = more flux/activation; lower = inhibition) at 10 µM | 190,000 compounds, 2.2% hits | Q9H2X9;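 active = thallium flux slope and its plate-corrected score both differing from the plate sample mean at a set confidence after two filtering rounds, in either direction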;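 also: slope of fluorescence scaled to starting intensity during 10 to 20 s after thallium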
The depositor's hits bear a star; · = no result given.

SMILES	NPY Y1 blocker	Furin inh	NPY Y2 blocker	NPY1 pot ag	NPY2 pot ag	KCC2 mod
COc1ccc(-c2cc(C(=O)NNC(=S)NC(=O)c3c(-c4ccccc4)noc3C)[nH]n2)cc1	-5	-22	·	-2	5	-0.45
Cn1c(=O)c2c(nc(CN3CCN(c4cccc(Cl)c4)CC3)n2CCc2ccccc2)n(C)c1=O	18	-9	17*	-56	-20	·
CCC(CC)c1nnc(NC(=O)c2ccc3ccccc3n2)s1	3	12	3	0	3	16*
O=C(/C=C/c1cccc(O)c1)c1ccc(N2CCOCC2)cc1	·	1	·	21	17	1.1
Cc1c(NC(=O)c2cccs2)cccc1-c1nc2ccccc2s1	-3	-7	6	46*	27*	-1.4
CC1CCCCN1c1ccc(N)cc1C(N)=O (configuration not stated)	3	-28	·	10	-1	0
COC(=O)c1sc(NC(=S)NC(=O)c2cccc(C)c2)nc1C	5	-17	4	-11	4	18*
COc1ccc(C2=Nn3c(nnc3C3CCCCC3)SC2)cc1OC	27*	-9	58*	-68	-22	-2.2
COCCNC(=O)C(c1ccc(F)cc1)N(C(=O)CCC(=O)Nc1nccs1)c1ccc(C)cc1 (configuration not stated)	-1	-22	·	10	-7	-2.1
COc1ccccc1N1CCN(c2nc(C)nc3c2oc2ccccc23)CC1	32*	-11	20*	-31	-21	·
O=C(CSc1nc(CCC2CCCC2)nc2ccccc12)NCc1ccc2c(c1)OCO2	0	-12	4	3	-7	21*
CCCN(CCC)C(=O)Nc1cc(Cl)ccc1OC	·	-11	·	-7	5	-1
COc1ccc(N=CC2=C(Nc3ccc(OC)cc3)c3c(C)nn(-c4ccccn4)c3CC2)cc1	21*	-4	13	-18	3	0.23
CCOc1ccc(CC(=O)NCC2(N3CCCCC3)CCCCC2)cc1	0	-24	·	7	-5	-0.031
O=C(NN=C1c2ccccc2-c2ccccc21)c1ccccc1Br	7	-19	6	-19	-18	14*
O=C(O)CCc1ccc(-c2ccccc2)n1Cc1ccco1	10	-10	5	9	-11	0.00018
N#CC1=C(N)Oc2n[nH]c(-c3cccs3)c2C1c1ccsc1 (configuration not stated)	28*	-11	6	9	-6	·
CCc1cccc(CC)c1NC(=O)COC(=O)C1(c2ccc(Cl)cc2)CCCC1	40*	-16	19*	-26	6	0.064
O=C(NC(=S)Nc1cccnc1)c1cc2ccccc2o1	-3	-27	5	-2	-5	88*
CC(C)(C)c1ccc(-n2nc(C#N)c(Cl)cc2=O)cc1	1	-6	·	67*	61*	-2
COc1ccc(-c2nc(C#N)c(NCc3ccc(C)cc3)o2)cc1OC	14	-16	27*	-39	-7	0.85
O=C(NC(=S)Nc1cccc(Cl)c1N1CCCC1)c1ccc(-c2cccc([N+](=O)[O-])c2)o1	-1	3	-2	0	-21	3*
Cc1ccc(OCCN2CCN(c3nc(NCc4ccco4)c4ccccc4n3)CC2)cc1	34*	-12	30*	-58	-7	0.22
CC(=O)NS(=O)(=O)c1ccc(NC(=S)NC(=O)Cc2ccccc2)cc1	3	-29	·	11	2	·
Fc1ccc(NC(=S)N/N=C/c2cccc(Br)c2)c(F)c1	7	-20	2	-15	-28	4*
SMILES	NPY Y1 blocker	Furin inh	NPY Y2 blocker	NPY1 pot ag	NPY2 pot ag	KCC2 mod
COc1ccc(C(C(=O)NC2CCCCC2)N(C(=O)CCl)c2cccc(Cl)c2)cc1 (configuration not stated)	3	-13	2	27	8	-0.33
COc1cc(NC(=O)c2ccc(Cl)cc2)c(OC)cc1NC(=O)CN1CCOCC1	6	-20	-2	13	4	-5.2*
Cc1cc2c(OCC(O)CN3CCCC3)cccc2[nH]1 (configuration not stated)	-18	-1	·	110*	100*	1.4
Oc1c(Cl)cc(Cl)c2c1NCCC2	-1	-18	0	-31	-2	14*
COc1ccc(CCC(=O)N2CCCSC2=Nc2ccc(C(C)=O)cc2)cc1	12	-19	2	-44	-4	-0.79
CCOC(=O)C(C)Sc1nc(-c2ccco2)cc(C(F)(F)F)c1C#N (configuration not stated)	34*	-32	20*	-11	20	-1.6
COc1ccc(C2CN=NC2C(=O)c2ccccc2)cc1 (configuration not stated)	·	-14	·	11	0	-1.4
COc1ccc(NC(=S)NNC(=O)c2nnn(-c3ccccc3)c2C)cc1	11	-15	10	-24	-13	-2
Cc1cccc(/C=C/C(=O)c2cc(Br)ccc(=O)c2O)c1	0	-8	5	14	-7	11*
O=C(N/N=C/c1ccc(F)cc1)c1sccc1OCc1ccc(F)cc1	11	-22	23*	-50	-39	·
COc1ccc(-n2cc(CNCCCN3CCCC3=O)c(-c3ccccc3Cl)n2)cc1	20*	-22	·	-2	-7	0.76
O/N=C\c1cccn1-c1nccs1	-7	-13	·	-10	-3	-0.82
CCn1c(Cn2nnc(-c3ccccc3)n2)nnc1SCC(=O)Nc1cccc(C(C)=O)c1	-8	-15	-4	1	20	·
S=C(Nc1ccccc1Oc1ccccc1)Nc1cccc(Cl)c1Cl	1	-6	0	0	-3	31*
COC(=O)CNC(c1ccccc1)c1cc(C)ccc1NC(=O)CNC(=O)OCc1ccccc1 (configuration not stated)	29*	-12	38*	-34	-22	-0.31
CCOC(=O)c1cnn(-c2sc(C(=O)OCC)c(C)c2C(=O)OCC)c1N	-1	-19	3	-4	1	43*
COc1ccc(NC(=S)NCCCCCC(=O)C[N+](=O)[O-])cc1	-1	-4	·	5	0	0.6
COc1ccccc1-c1nnc(Nc2nc3c(OC)cccc3s2)o1	5	-18	8	-20	-11	4.1*
CCCn1c(=O)c(C#N)cn(C2CC2)c1=O	·	-20	·	7	21	0.73
CSC(=S)N/N=C(\C)c1ccccc1	-1	-22	·	-3	6	143*
O=Cc1ccc(Sc2ncccn2)o1	-3	-23	·	2	-9	0.91
Cc1cc(C)c2nc(SC(C)C(=O)NCC(=O)Nc3ccc(F)c(F)c3F)cc(C)c2c1 (configuration not stated)	0	-27	4	3	2	12*
CC(C)(C)OC(=O)C(C)(C)O/N=C(\C(=O)O)c1csc(N)n1	3	-14	·	1	-5	-0.17
